What was measured:
[1] = Drug uptake in iv dosed rhesus monkey white matter after 80 mins; type: ADME, organism-based, Macaca mulatta; conditions: in vivo
Outline: (§1)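 Anesthetized rhesus monkeys given [11C]-tracer i.v.; PET specific uptake value (SUV) read in cerebellum or white matter at 80 min postdose.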

[2] = Ratio of AUC in rhesus monkey CSF to AUC in rhesus monkey plasma; type: ADME, Macaca mulatta
Outline: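 Cisterna magna-ported rhesus monkeys dosed; CSF AUC divided by plasma AUC.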

[3] = Apparent passive permeability across pig LLC-PK1 cells; type: ADME, cell-based, Sus scrofa
Outline: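 Permeability measured in control LLC-PK1 cells.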

[4] = Drug uptake in iv dosed rhesus monkey cerebellum after 80 mins; type: ADME, organism-based, Macaca mulatta; conditions: in vivo; outline: as §1
[5] = target: T1, Calcitonin gene-related peptide type 1 receptor (Homo sapiens, UniProt O60894+Q16602); assay: Displacement of [125I]-hCGRP from human CGRP receptor expressed in HEK293 cells; type: cell-based
Outline: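 Ki for inhibition of 125I-hCGRP binding; membranes from HEK293 cells stably expressing human CLR/RAMP1; replicate number given per value.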

[6] = Fraction unbound in rhesus monkey CSF; type: ADME, Macaca mulatta, Cerebrospinal fluid
MDR1 (ABCB1) = MDR1 (ABCB1) (Homo sapiens, UniProt P08183); assay: Efflux ratio of human MDR1-mediated drug transport from basolateral to apical side over apical to basolateral side in pig LLC cells expressing human MDR1 at 5 uM; type: ADME, cell-based; conditions: LLC-PK1
Outline: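 P-gp transport ratio BA/AB in LLC-MDR1 cells, test compound at 5 μM.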

[7] = tested on: CGRP receptor (Macaca mulatta); assay: Ratio of drug uptake in iv dosed rhesus monkey cerebellum to drug uptake in iv dosed rhesus monkey white matter; conditions: in vivo
[8] = Fraction unbound in monkey plasma by equillibrium dialysis method; type: ADME, cell-free, Macaca mulatta; conditions: rhesus monkey
Outline: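 Plasma unbound fraction by equilibrium dialysis.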

[9] = Lipophilicity, log D of the compound at pH 7.0 by HPLC analysis; type: physicochemical; conditions: buffer
Outline: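 logD measured by HPLC at pH 7.0.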

Macaca mulatta = species on record: Macaca mulatta; assay: Binding affinity to rhesus monkey cerebellum CGRP receptor; type: tissue-based
[10] = target: Calcitonin gene-related peptide type 1 receptor (Homo sapiens) (UniProt Q16602); assay: Ratio of Bmax to Ki for human CGRP receptor expressed in HEK293 cells; type: cell-based
[11] = Binding affinity to rhesus monkey CGRP receptor by radioligand binding assay; set-up: species or system Macaca mulatta
[12] = target: T1, Calcitonin gene-related peptide type 1 receptor; assay: Antagonist activity at CGRP receptor (unknown origin) by cell based cAMP assay; type: functional
[13] = target: T1, Calcitonin gene-related peptide type 1 receptor; assay: Antagonist activity at CGRP receptor (unknown origin) by cell based cAMP assay in presence of human serum; type: functional
Outline: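 cAMP functional antagonism measured with 50% human serum added.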

[14] = target: Calcitonin gene-related peptide type 1 receptor (Homo sapiens) (UniProt Q16602); assay: Ratio of IC50 for CGRP receptor (unknown origin) to IC50 for CGRP receptor (unknown origin) in presence of human serum

MDR1 (ABCB1), sequence (P08183 whole entry): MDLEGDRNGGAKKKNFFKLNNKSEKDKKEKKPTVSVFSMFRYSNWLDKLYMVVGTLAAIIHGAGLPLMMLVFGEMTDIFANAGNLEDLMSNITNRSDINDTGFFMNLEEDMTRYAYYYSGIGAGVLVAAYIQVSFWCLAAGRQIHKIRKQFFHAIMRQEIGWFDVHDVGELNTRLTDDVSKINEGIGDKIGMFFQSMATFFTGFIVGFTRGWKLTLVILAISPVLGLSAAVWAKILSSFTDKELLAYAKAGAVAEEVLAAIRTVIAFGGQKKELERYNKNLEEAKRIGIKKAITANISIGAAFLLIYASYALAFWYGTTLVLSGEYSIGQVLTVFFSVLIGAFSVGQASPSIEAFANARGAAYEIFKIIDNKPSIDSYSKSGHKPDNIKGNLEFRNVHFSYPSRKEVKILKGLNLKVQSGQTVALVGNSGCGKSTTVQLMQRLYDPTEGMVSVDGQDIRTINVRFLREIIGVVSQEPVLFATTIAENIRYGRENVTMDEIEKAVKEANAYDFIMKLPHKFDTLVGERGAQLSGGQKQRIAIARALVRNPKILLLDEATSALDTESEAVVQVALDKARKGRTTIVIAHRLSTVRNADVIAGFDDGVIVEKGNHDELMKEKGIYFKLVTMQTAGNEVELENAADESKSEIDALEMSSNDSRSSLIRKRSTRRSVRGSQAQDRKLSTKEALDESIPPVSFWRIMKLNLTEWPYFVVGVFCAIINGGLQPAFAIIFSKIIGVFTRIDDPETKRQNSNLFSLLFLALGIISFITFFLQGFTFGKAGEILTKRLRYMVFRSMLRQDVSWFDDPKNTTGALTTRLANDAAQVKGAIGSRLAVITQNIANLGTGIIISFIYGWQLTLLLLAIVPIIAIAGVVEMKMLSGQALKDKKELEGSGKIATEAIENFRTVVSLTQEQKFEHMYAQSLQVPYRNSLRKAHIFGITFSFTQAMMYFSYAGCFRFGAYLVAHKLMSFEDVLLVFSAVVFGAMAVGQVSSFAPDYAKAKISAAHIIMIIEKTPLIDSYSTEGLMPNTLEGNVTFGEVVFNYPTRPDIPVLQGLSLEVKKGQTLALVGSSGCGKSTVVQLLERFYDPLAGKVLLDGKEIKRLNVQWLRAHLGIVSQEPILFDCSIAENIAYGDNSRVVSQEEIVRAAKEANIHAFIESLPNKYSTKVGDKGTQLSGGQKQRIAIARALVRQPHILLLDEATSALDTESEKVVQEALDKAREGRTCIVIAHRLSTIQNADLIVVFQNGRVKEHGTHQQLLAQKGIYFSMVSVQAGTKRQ
T1 sequence (Q16602 whole entry, one chain of several): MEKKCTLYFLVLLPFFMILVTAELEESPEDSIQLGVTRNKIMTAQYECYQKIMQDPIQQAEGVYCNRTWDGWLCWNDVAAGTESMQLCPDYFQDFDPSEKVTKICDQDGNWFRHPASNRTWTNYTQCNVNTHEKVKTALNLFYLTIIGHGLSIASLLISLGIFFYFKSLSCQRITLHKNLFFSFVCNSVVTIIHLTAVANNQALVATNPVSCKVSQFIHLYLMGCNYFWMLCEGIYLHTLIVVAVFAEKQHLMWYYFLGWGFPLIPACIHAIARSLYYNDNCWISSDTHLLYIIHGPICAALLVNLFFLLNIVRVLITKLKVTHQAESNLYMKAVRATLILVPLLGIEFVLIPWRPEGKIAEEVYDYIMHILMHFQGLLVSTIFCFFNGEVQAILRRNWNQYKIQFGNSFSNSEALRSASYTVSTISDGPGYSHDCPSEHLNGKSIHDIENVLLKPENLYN
Calcitonin gene-related peptide type 1 receptor (Homo sapiens), sequence (Q16602 whole entry): as the sequence (Q16602 whole entry, one chain of several) above

Row | SMILES | SUV [1] | Ratio AUC [2] [%] | Papp [3] [×10⁻⁶ cm/s] | SUV [4] | Ki [5] [nM] | fraction unbound [6] | efflux ratio at 5 µM (MDR1 (ABCB1)) | Ratio [7] | fraction unbound [8] | logD [9] | Bmax (Macaca mulatta) [nM] | Ratio [10] | Ki [11] [nM] | IC50 [12] [nM] | IC50 [13] [nM] | Ratio IC50 [14]
1 | CN1C[C@@](C)(c2cc(F)cc(F)c2)N(CC(=O)Nc2ccc3c(c2)C[C@@]2(C3)C(=O)Nc3ncccc32)C(=O)C1(C)C | 0.7 | 4.79 | 29 | 1.2 | 0.056 | 0.4 | 2.8 | 1.7 | 0.117 |  |  |  |  |  |  | 
2 | CN1C[C@@](C)(c2cc(F)cc(F)c2)N(CC(=O)Nc2cnc3c(c2)C[C@@]2(C3)C(=O)Nc3ncccc32)C(=O)C12CCCC2 |  |  |  |  | 0.017 |  | 14 |  |  |  |  |  |  |  |  | 
3 | CN1C[C@@](C)(c2cc(F)cc(F)c2)N(CCCc2cnc3c(c2)C[C@@]2(C3)C(=O)Nc3ncccc32)C(=O)C12CCCC2 | 0.6 |  | 23 | 1 | 0.045 |  | 1.8 | 1.7 | 0.061 | 3.16 |  |  |  |  |  | 
4 | CN1C[C@@](C)(c2cc(F)cc(F)c2)N(CC#Cc2ccc3c(c2)C[C@@]2(C3)C(=O)Nc3ncccc32)C(=O)C12CCCC2 | 0.7 | 0.99 |  | 1.1 | 0.11 |  |  | 1.6 | 0.008 | 4.11 |  |  |  |  |  | 
5 | C[C@@]1(c2cc(F)cc(F)c2)CNC2(CCCC2)C(=O)N1CC(=O)Nc1ccc2c(c1)C[C@@]1(C2)C(=O)Nc2ncccc21 |  | 6.61 |  |  |  |  | 9.3 |  |  |  |  |  |  |  |  | 
6 | CN1C[C@@](C)(c2cc(F)cc(F)c2)N(C/C=C/c2cnc3c(c2)C[C@@]2(C3)C(=O)Nc3ncccc32)C(=O)C12CCCC2 | 0.7 |  | 21 | 1.2 | 0.021 |  | 2 | 1.7 | 0.051 | 3.36 |  |  |  |  |  | 
7 | O=C(CN1C(=O)C2(CCCC2)NC[C@H]1c1cc(F)cc(F)c1)Nc1ccc2c(c1)C[C@@]1(C2)C(=O)Nc2ncccc21 [MK3207] |  | 2.9 | 28 |  |  |  | 25 |  |  | 2.35 | 24 | > 1000 |  |  |  | 
8 | CN1C[C@@](C)(c2cc(F)cc(F)c2)N(CC#Cc2cnc3c(c2)C[C@@]2(C3)C(=O)Nc3ncccc32)C(=O)C12CCCC2 | 0.7 | 2.64 | 17 | 1.3 | 0.019 |  | 1.5 | 1.9 | 0.031 | 3.41 |  |  |  |  |  | 
9 | CN1C[C@@](C)(c2cc(F)cc(F)c2)N(C/C=C/c2ccc3c(c2)C[C@@]2(C3)C(=O)Nc3ncccc32)C(=O)C12CCCC2 | 0.7 | 0.53 |  | 1 | 0.094 |  |  | 1.4 | 0.002 | 4.15 |  |  |  |  |  | 
10 | CN1C[C@@H](c2cc(F)cc(F)c2)N(CC(=O)Nc2ccc3c(c2)C[C@@]2(C3)C(=O)Nc3ncccc32)C(=O)C1(C)C | 0.5 |  | 27 | 0.7 | 0.022 |  |  |  | 0.205 |  |  |  |  |  |  | 
11 | CN1C[C@@](C)(c2cc(F)cc(F)c2)N(CC(=O)Nc2ccc3c(c2)C[C@@]2(C3)C(=O)Nc3ncccc32)C(=O)C12CCCC2 | 0.9 | 3.12 | 25 | 1.7 | 0.046 |  | 1.7 | 2 | 0.043 | 3.39 |  |  | 0.033 | 0.097 | 0.39 | 4
12 | CN1C[C@@](C)(c2cc(F)cc(F)c2)N(CCCc2ccc3c(c2)C[C@@]2(C3)C(=O)Nc3ncccc32)C(=O)C12CCCC2 | 0.6 |  |  | 0.8 | 0.5 |  |  | 1.3 | 0.002 | 4.33 |  |  |  |  |  | 
13 | CC1(C)NC[C@@H](c2cc(F)cc(F)c2)N(CC(=O)Nc2ccc3c(c2)C[C@@]2(C3)C(=O)Nc3ncccc32)C1=O |  | 4.35 |  |  | 0.034 | 0.1 | 33 |  | 0.429 |  |  |  |  |  |  | 
14 | CC1(C)NC[C@@](C)(c2cc(F)cc(F)c2)N(CC(=O)Nc2ccc3c(c2)C[C@@]2(C3)C(=O)Nc3ncccc32)C1=O |  |  |  |  | 0.11 |  | 20 |  | 0.333 |  |  |  |  |  |  | 
15 | O=C(N[C@@H]1CC[C@@H](c2cccc(F)c2F)CN(CC(F)(F)F)C1=O)N1CCC(n2c(=O)[nH]c3ncccc32)CC1 [TELCAGEPANT] |  | 1.3 |  |  |  |  | 24 |  | 0.038 |  |  |  |  |  |  | 

Source: ChEMBL document CHEMBL2429711, “[(11)C]MK-4232: The First Positron Emission Tomography Tracer for the Calcitonin Gene-Related Peptide Receptor” (ACS Med Chem Lett, 2013)
